# Data from ChEMBL document CHEMBL4689842, “EUbOPEN Chemogenomics Library wave 1” (2021).
# System: Fibroblast
# Experiment: Multiplex assay against human fibroblast
# Type: toxicity, cell-based
# In short: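 On a CQ1 microscope at 37°C and 5% CO2, live cells were imaged after compound addition. They had been stained at seeding with Hoechst33342, BioTracker Green Microtubule Cytoskeleton Dye, MitoTracker Red and Annexin V Alexa Fluor 680. CellPathfinder machine-learning gating assigned cells to Hoechst high-intensity objects or normal cells, normal cells to healthy, pyknosed or fragmented nuclei, and pyknosed cells to mitotic or apoptotic. Tubulin, mitochondrial-mass and membrane-permeability phenotypes are per cents of healthy-nucleus cells.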
# [1] = 12 h, 1 µM, compound concentration 1 uM, replicate 1
# [2] = 12 h, 1 µM, compound concentration 1 uM, replicate 2
# [3] = 12 h, 10 µM, compound concentration 10 uM, replicate 1
# [4] = 12 h, 10 µM, compound concentration 10 uM, replicate 2
# [5] = 24 h, 1 µM, compound concentration 1 uM, replicate 1
# [6] = 24 h, 1 µM, compound concentration 1 uM, replicate 2
# [7] = 24 h, 10 µM, compound concentration 10 uM, replicate 1
# [8] = 24 h, 10 µM, compound concentration 10 uM, replicate 2
# [9] = 48 h, 1 µM, compound concentration 1 uM, replicate 1
# [10] = 48 h, 1 µM, compound concentration 1 uM, replicate 2
# [11] = 48 h, 10 µM, compound concentration 10 uM, replicate 1
# [12] = 48 h, 10 µM, compound concentration 10 uM, replicate 2
smiles,measurement,setting,value
CCOC(=O)c1c(C)[nH]c2ccc3c(c12)CN1CCc2cc(OC)ccc2C1O3 (stereo unspecified),Population Apoptotic (%),[1],69%
same,Population Fragmented Nuclei (%),[1],21%
same,Population Healthy Nuclei (%),[1],51%
same,Population Hoechst High Intensity Objects (%),[1],8%
same,Population Membrane Permeable-Phenotype (%),[1],8%
same,Population Mitochondria Different-Phenotype (%),[1],23%
same,Population Mitotic Cells (%),[1],30%
same,Population Normal (%),[1],91%
same,Population Pyknosed Nuclei (%),[1],26%
same,Population Tubulin-Different-Phenotype (%),[1],43%
same,Total Cell Count,[1],150
same,Population Apoptotic (%),[2],9%
same,Population Fragmented Nuclei (%),[2],9%
same,Population Healthy Nuclei (%),[2],76%
same,Population Hoechst High Intensity Objects (%),[2],9%
same,Population Membrane Permeable-Phenotype (%),[2],3%
same,Population Mitochondria Different-Phenotype (%),[2],70%
same,Population Mitotic Cells (%),[2],90%
same,Population Normal (%),[2],90%
same,Population Pyknosed Nuclei (%),[2],14%
same,Population Tubulin-Different-Phenotype (%),[2],62%
same,Total Cell Count,[2],65
same,Population Apoptotic (%),[3],82%
same,Population Fragmented Nuclei (%),[3],18%
same,Population Healthy Nuclei (%),[3],38%
same,Population Hoechst High Intensity Objects (%),[3],7%
same,Population Membrane Permeable-Phenotype (%),[3],12%
same,Population Mitochondria Different-Phenotype (%),[3],74%
same,Population Mitotic Cells (%),[3],17%
same,Population Normal (%),[3],92%
same,Population Pyknosed Nuclei (%),[3],43%
same,Population Tubulin-Different-Phenotype (%),[3],80%
same,Total Cell Count,[3],88
same,Population Apoptotic (%),[4],80%
same,Population Fragmented Nuclei (%),[4],2%
same,Population Healthy Nuclei (%),[4],75%
same,Population Hoechst High Intensity Objects (%),[4],11%
same,Population Membrane Permeable-Phenotype (%),[4],70%
same,Population Mitochondria Different-Phenotype (%),[4],100%
same,Population Mitotic Cells (%),[4],20%
same,Population Normal (%),[4],88%
same,Population Pyknosed Nuclei (%),[4],22%
same,Population Tubulin-Different-Phenotype (%),[4],100%
same,Total Cell Count,[4],84
same,Population Apoptotic (%),[5],62%
same,Population Fragmented Nuclei (%),[5],29%
same,Population Healthy Nuclei (%),[5],58%
same,Population Hoechst High Intensity Objects (%),[5],13%
same,Population Membrane Permeable-Phenotype (%),[5],13%
same,Population Mitochondria Different-Phenotype (%),[5],13%
same,Population Mitotic Cells (%),[5],37%
same,Population Normal (%),[5],86%
same,Population Pyknosed Nuclei (%),[5],12%
same,Population Tubulin-Different-Phenotype (%),[5],48%
same,Total Cell Count,[5],152
same,Population Apoptotic (%),[6],8%
same,Population Fragmented Nuclei (%),[6],9%
same,Population Healthy Nuclei (%),[6],75%
same,Population Hoechst High Intensity Objects (%),[6],5%
same,Population Membrane Permeable-Phenotype (%),[6],1%
same,Population Mitochondria Different-Phenotype (%),[6],58%
same,Population Mitotic Cells (%),[6],91%
same,Population Normal (%),[6],94%
same,Population Pyknosed Nuclei (%),[6],14%
same,Population Tubulin-Different-Phenotype (%),[6],35%
same,Total Cell Count,[6],65
same,Population Apoptotic (%),[7],70%
same,Population Fragmented Nuclei (%),[7],27%
same,Population Healthy Nuclei (%),[7],46%
same,Population Hoechst High Intensity Objects (%),[7],20%
same,Population Membrane Permeable-Phenotype (%),[7],13%
same,Population Mitochondria Different-Phenotype (%),[7],70%
same,Population Mitotic Cells (%),[7],30%
same,Population Normal (%),[7],79%
same,Population Pyknosed Nuclei (%),[7],25%
same,Population Tubulin-Different-Phenotype (%),[7],86%
same,Total Cell Count,[7],99
same,Population Apoptotic (%),[8],89%
same,Population Fragmented Nuclei (%),[8],6%
same,Population Healthy Nuclei (%),[8],52%
same,Population Hoechst High Intensity Objects (%),[8],11%
same,Population Membrane Permeable-Phenotype (%),[8],83%
same,Population Mitochondria Different-Phenotype (%),[8],100%
same,Population Mitotic Cells (%),[8],10%
same,Population Normal (%),[8],88%
same,Population Pyknosed Nuclei (%),[8],41%
same,Population Tubulin-Different-Phenotype (%),[8],100%
same,Total Cell Count,[8],87
same,Population Apoptotic (%),[9],64%
same,Population Fragmented Nuclei (%),[9],32%
same,Population Healthy Nuclei (%),[9],54%
same,Population Hoechst High Intensity Objects (%),[9],14%
same,Population Membrane Permeable-Phenotype (%),[9],9%
same,Population Mitochondria Different-Phenotype (%),[9],9%
same,Population Mitotic Cells (%),[9],35%
same,Population Normal (%),[9],85%
same,Population Pyknosed Nuclei (%),[9],12%
same,Population Tubulin-Different-Phenotype (%),[9],47%
same,Total Cell Count,[9],155
same,Population Apoptotic (%),[10],100%
same,Population Fragmented Nuclei (%),[10],33%
same,Population Healthy Nuclei (%),[10],66%
same,Population Hoechst High Intensity Objects (%),[10],11%
same,Population Membrane Permeable-Phenotype (%),[10],6%
same,Population Mitochondria Different-Phenotype (%),[10],3%
same,Population Mitotic Cells (%),[10],0%
same,Population Normal (%),[10],88%
same,Population Pyknosed Nuclei (%),[10],0%
same,Total Cell Count,[10],185
same,Population Apoptotic (%),[11],90%
same,Population Fragmented Nuclei (%),[11],36%
same,Population Healthy Nuclei (%),[11],50%
same,Population Hoechst High Intensity Objects (%),[11],28%
same,Population Membrane Permeable-Phenotype (%),[11],10%
same,Population Mitochondria Different-Phenotype (%),[11],82%
same,Population Mitotic Cells (%),[11],10%
same,Population Normal (%),[11],71%
same,Population Pyknosed Nuclei (%),[11],12%
same,Population Tubulin-Different-Phenotype (%),[11],84%
same,Total Cell Count,[11],108
same,Population Apoptotic (%),[12],66%
same,Population Fragmented Nuclei (%),[12],46%
same,Population Healthy Nuclei (%),[12],51%
same,Population Hoechst High Intensity Objects (%),[12],25%
same,Population Membrane Permeable-Phenotype (%),[12],0%
same,Population Mitochondria Different-Phenotype (%),[12],74%
same,Population Mitotic Cells (%),[12],33%
same,Population Normal (%),[12],74%
same,Population Pyknosed Nuclei (%),[12],1%
same,Population Tubulin-Different-Phenotype (%),[12],89%
same,Total Cell Count,[12],223
